Bioassay records (PubChem)
Rows were chosen to be rich in hits. Some 4% of all compounds tested hit in one or more screens of this group.
CHO parental Ca: ATP-evoked calcium signal inhibitors, parental CHO, primary screen, counter-screen for OX1R antagonist project, cell-based, fluorescence, Fluo-8 calcium dye; parental CHO-K1, ATP-induced calcium, Fluo-8 fluorescence; inhibition, % at 5.6 µM; actives 0.63% (n = 330,000); AID 463079, 2010;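 active = inhibition above that plate's mean sample inhibition plus 3 SD, cut at about 26% in these data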;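 note: 0% = ATP-challenged DMSO wells and 100% = DMSO wells without ATP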
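Assay system: untransfected parental CHO cell line. Also added: ATP agonist challenge. Dosing: one dose, 5.6 µM nominal. Measured by: Fluo-8 fluorescence. Read-out: % inhibition. Benchmarks: ATP wells versus no-ATP DMSO wells. Repeats: no replicates.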
OX1R antag-1: antagonists of human orexin 1 receptor (OX1R) | actives 1.8% (n = 330,000) | AID 485270, 2010 | OX1R-expressing cells, FRET antagonist read-out | Orexin/Hypocretin receptor type 1 (Homo sapiens), O43613 | inhibition, % at 6.6 µM; in the data active = inhibition mostly above about 38%, no sharp cut-off; inactive = mostly below about 40%;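 note: 0% = agonist challenge alone and 100% = reference antagonist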
Target sequence (O43613 whole entry, looked up): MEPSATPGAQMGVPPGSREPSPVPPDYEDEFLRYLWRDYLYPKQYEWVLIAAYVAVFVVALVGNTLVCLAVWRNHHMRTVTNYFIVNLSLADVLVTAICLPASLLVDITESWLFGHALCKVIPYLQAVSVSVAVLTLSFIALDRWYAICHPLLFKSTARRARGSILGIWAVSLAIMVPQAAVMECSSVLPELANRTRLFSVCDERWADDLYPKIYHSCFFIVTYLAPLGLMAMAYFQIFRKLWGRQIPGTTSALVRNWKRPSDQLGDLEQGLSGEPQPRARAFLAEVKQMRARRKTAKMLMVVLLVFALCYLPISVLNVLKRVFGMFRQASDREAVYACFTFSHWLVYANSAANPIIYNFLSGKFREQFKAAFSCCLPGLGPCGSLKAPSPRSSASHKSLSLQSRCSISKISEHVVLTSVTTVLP
TAAR1 antag: human TAAR1 antagonists, primary screen, Fluo-8 calcium fluorescence, CHO RD-HGA16 cells | Trace amine-associated receptor 1 (Homo sapiens), Q96RJ0 | antagonist | inhibition, % at 3 µM | actives 1.5% (n = 360,000);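 active = inhibition above a per-plate cutoff, the mean inhibition of test compounds on that plate plus 3 SD, cut at about 49% in these data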;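 note: 0% = DMSO plus EC80 beta-PEA response and 100% = DMSO alone without agonist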
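Test system: CHO RD-HGA16 cells bearing hTAAR1 | Reagent: β-PEA, EC80 | Compound dosing: 3 µM, single point | Schedule: Dye loading 75 min at 37 °C, then 30 min room temperature | Signal: Calcium fluorescence with Fluo-8 | Evaluation: Percent inhibition of PEA-evoked calcium signal, max/basal emission ratio | Control set: DMSO-only wells and EC80 β-PEA-stimulated wells | Repeats: Singlicate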
OX1R antag-2: OX1R (HCRTR1) antagonists, primary screen, fluorescence, CHO/OX1R cells, Fluo-8 calcium, orexin A. Orexin/Hypocretin receptor type 1 (Homo sapiens), O43613. Fluo-8 calcium fluorescence. inhibition, % at 5 µM. actives 0.43% (n = 330,000). AID 434989, 2010;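 active = inhibition above its plate's threshold, mean inhibition of all tested compounds on the plate plus 3 SD, cut at about 37% in these data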;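 note: 0% = orexin A challenge wells and 100% = SB-334867-A antagonist wells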
TAAR1 agonist: human TAAR1 agonists, primary screen, Fluo-8 calcium fluorescence, CHO RD-HGA16 cells | Trace amine-associated receptor 1 (Homo sapiens), Q96RJ0 | vehicle wells 0%, saturating PEA agonist 100% | activation, % at 3 µM | actives 0.99% (n = 360,000) | AID 624467, 2012;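 active = activation above the mean activation of all test compounds in the run plus 3 SD, cut at about 38% in these data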
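Test system: RD-HGA16 (CHO) cells co-expressing Gα16 and hTAAR1 | Doses: Single dose, 3 µM | Schedule: 17-24 h seeding, 75 min 37 °C dye, 30 min RT | Evaluation: % activation from peak over basal fluorescence ratio, DMSO-to-PEA scaled | Technique: Kinetic Fluo-8 calcium fluorescence | Benchmarks: Low control DMSO, high control PEA (EC100)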
NTR1 agonist: agonists of human NTR1, primary screen, imaging, U2OS cells, beta-arrestin-GFP, high content. Neurotensin receptor type 1 (Homo sapiens), P30989. NTR1-U2OS beta-arrestin-GFP spot imaging, agonist mode. activation, % at 20 µM. actives 0.17% (n = 330,000). AID 493036, 2011;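 active = activation at or above 40% of the spot to cytoplasm intensity ratio, with at least 20 cells analyzed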;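 note: 0% = DMSO without peptide and 100% = 100 nM NTR1 peptide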
An asterisk follows results filed as active; . = no result shown.

SMILES	CHO parental Ca	OX1R antag-1	TAAR1 antag	OX1R antag-2	TAAR1 agonist	NTR1 agonist
O=C(c1ccc(-c2ccc(Cl)cc2)o1)N1CCN(c2ccc([N+](=O)[O-])cc2Cl)CC1	37*	17	-6	6	6	5
COc1ccc(C(=O)OCC(=O)c2c[nH]c3ccccc23)cc1OC	-11	32*	21	18	7	-1
Cc1ccc(C(=O)c2c3ccc([N+](=O)[O-])cc3[n+]([O-])n2CCC(N)=O)cc1	-7	62*	-15	-6	1	-4
CC(C)(C)N=C1C([N+](=O)[O-])=CC=C2C1=NC1(CCCCC1)N2O	-1	16	-17	-20	0	0
Cc1cc(NC(=O)c2ccccc2Cl)ccc1NC(=O)c1ccccc1Cl	2	6	1	-10	10	1
COc1cccc(C2C(C(=O)Nc3cccnc3)=C(C)Nc3nnnn32)c1OC (stereo not given)	-6	7	15	4	6	1
O=S1(=O)CCSC[C@@H](CN2CCOCC2)N1	.	.	-5	.	2	.
O=C(Nc1cc([N+](=O)[O-])ccc1O)c1ccc2c(c1)C(=O)N(Cc1ccco1)C2=O	-4	32	16	-4	4	0
COC(=O)C1=C(C)N(Cc2ccccc2)C(=S)N[C@H]1c1cccc(C(F)(F)F)c1	-12	27	56*	19	6	2
O=C(O)CCCC(=O)OCCCc1cc2ccccc2c(=O)o1	.	.	-9	.	5	.
COn1c(=O)c(-c2ccc(Cl)cc2)[n+]([O-])c2ccccc21	0	53*	6	-3	7	0
CCC(=O)N1CCc2cc(S(=O)(=O)N(CC)c3cccc(C)c3)ccc21	-9	7	17	-13	9	1
Cc1cc(C)nc(/N=C(\N)Nc2ccc(OCc3ccccc3)cc2)n1	89*	19	106*	105*	127*	20
Cc1ccc(NC(=O)CSc2cccc[n+]2[O-])c([N+](=O)[O-])c1	-1	69*	-31	-1	1	0
CCCC(=O)OCCNc1cc(Sc2nc3ccccc3[nH]2)c2nonc2c1[N+](=O)[O-]	38*	65*	28	13	0	-1
O=C1c2cccc3cccc(c23)C(=O)N1c1nccs1	-1	30	1	-17	5	0
CCc1noc(C)c1C(=O)NCCN1C(=O)S/C(=C\c2ccc(OC)cc2)C1=O	23	58*	8	-3	3	-2
O=C(COC(=O)c1n[nH]c2ccccc12)NC1CCCCC1	-11	6	8	-8	2	2
COc1cccc(/C=N/Nc2snc(SC)c2C#N)c1	-7	67*	18	4	42*	6
COC(=O)c1sc(NC(=O)c2cc(-c3ccccc3)nc3ccccc23)c(C#N)c1C	-8	72*	35	14	11	2
NS(=O)(=O)c1ccc(CCNC(=O)CCCCCn2c(=S)[nH]c3ccc(Br)cc3c2=O)cc1	6	19	60*	-18	25	2
O=C(COc1ccc(-n2cnnn2)cc1)Nc1ccc(Br)cc1F	25	-2	-10	15	2	-1
O=C(C=Cc1ccc(OCc2ccccc2)cc1)c1c(F)cccc1F	.	.	-11	.	0	.
Cc1ccc2nccc(C(=O)N3CCCC(Nc4ccc(C)c(C)c4)C3)c2c1 (stereo not given)	-31	38*	-26	27	0	0
Nc1nc(Sc2ccc([N+](=O)[O-])cc2[N+](=O)[O-])n[nH]1	-5	42*	-20	-4	3	0
O=[N+]([O-])c1cc(C(F)(F)F)ccc1NCCCN1CCOCC1	-13	26	-5	-29	7	-1
COc1cc(/C=C2/SC(=S)NC2=O)ccc1OS(=O)(=O)c1ccc(C)cc1	6	64*	.	10	.	12
Cc1ccc(-c2nc3c4ccccc4ccn3c2Cc2cccc(F)c2)cc1	.	.	-9	.	3	.
O=C(CSc1cccc[n+]1[O-])Nc1ccc(Cl)cc1F	4	-1	-15	-24	2	-1
